# In ChEMBL document CHEMBL2046402, “The First Dual ChE/FAAH Inhibitors: New Perspectives for Alzheimer's Disease?” (ACS Med Chem Lett, 2012):
# Molecular target: T1, Acetylcholinesterase (Homo sapiens, UniProt P22303)
# Experiment: Inhibition of human recombinant AChE using acetylthiocholine iodide as substrate by Ellman's method
# Settings: TDE = time-dependent effect
# T1 sequence (P22303 whole entry): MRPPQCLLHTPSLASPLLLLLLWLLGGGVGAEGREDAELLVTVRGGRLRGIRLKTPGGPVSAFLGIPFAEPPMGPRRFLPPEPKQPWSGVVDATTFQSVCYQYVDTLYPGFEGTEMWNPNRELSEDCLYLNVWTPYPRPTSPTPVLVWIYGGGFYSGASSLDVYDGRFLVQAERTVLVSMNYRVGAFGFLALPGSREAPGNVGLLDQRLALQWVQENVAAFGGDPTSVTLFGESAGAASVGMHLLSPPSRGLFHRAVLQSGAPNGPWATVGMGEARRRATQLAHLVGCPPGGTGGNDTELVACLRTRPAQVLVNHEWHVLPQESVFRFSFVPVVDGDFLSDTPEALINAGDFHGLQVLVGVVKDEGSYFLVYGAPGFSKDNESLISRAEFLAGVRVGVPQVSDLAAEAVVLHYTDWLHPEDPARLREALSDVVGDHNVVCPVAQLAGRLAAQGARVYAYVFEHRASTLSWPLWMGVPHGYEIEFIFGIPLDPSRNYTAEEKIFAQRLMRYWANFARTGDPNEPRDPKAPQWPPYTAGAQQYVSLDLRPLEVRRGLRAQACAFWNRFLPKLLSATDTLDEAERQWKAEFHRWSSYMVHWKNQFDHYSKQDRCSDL
row,SMILES,inhibition
1,CN(CCCOc1ccc2c(=O)c3cccnc3oc2c1)Cc1cccc(OC(=O)NCCCCCc2ccccc2)c1,tde
2,CN(CCCOc1ccc2ccc(=O)oc2c1)Cc1cccc(OC(=O)NCCCCCc2ccccc2)c1,tde
3,CN(CCCOc1ccc2ccc(=O)oc2c1)Cc1cccc(OC(=O)NCCCCCCCN2CCOCC2)c1,tde
4,CN(CCCOc1ccc2c(=O)c3cccnc3oc2c1)Cc1cccc(OC(=O)NCCCCCCCN2CCOCC2)c1,tde

# Molecular target: T2, Fatty-acid amide hydrolase 1 (Homo sapiens, UniProt O00519)
# T2 sequence (O00519 whole entry): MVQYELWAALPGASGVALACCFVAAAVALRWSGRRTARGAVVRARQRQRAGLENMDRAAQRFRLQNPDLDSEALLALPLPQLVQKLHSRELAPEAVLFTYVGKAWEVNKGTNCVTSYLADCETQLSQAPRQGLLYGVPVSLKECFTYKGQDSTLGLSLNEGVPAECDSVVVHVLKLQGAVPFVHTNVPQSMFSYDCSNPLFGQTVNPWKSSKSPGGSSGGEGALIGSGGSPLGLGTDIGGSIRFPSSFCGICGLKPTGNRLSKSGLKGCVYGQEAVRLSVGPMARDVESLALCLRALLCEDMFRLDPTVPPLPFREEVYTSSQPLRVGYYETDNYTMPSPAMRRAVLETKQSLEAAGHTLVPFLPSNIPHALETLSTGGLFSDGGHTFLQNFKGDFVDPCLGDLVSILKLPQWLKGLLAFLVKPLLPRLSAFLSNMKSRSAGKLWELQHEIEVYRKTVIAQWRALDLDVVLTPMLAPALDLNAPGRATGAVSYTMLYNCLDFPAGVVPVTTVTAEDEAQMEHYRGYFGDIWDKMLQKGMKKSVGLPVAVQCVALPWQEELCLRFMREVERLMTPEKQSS
# Experiment: Inhibition of human recombinant FAAH in assessed as hydrolysis of [14C]-anandamide preincubated for 20 mins before [14C]-anandamide addition measured after 30 mins
# Settings: not given
# Summary of the method: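 Human recombinant FAAH; the inhibitor was preincubated for 20 min before anandamide hydrolysis was measured. Values are reported as IC50.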
row,SMILES,IC50 [nM]
1,CN(CCCOc1ccc2c(=O)c3cccnc3oc2c1)Cc1cccc(OC(=O)NCCCCCc2ccccc2)c1,520
2,CN(CCCOc1ccc2ccc(=O)oc2c1)Cc1cccc(OC(=O)NCCCCCc2ccccc2)c1,2260
3,CN(CCCOc1ccc2ccc(=O)oc2c1)Cc1cccc(OC(=O)NCCCCCCCN2CCOCC2)c1,14800
4,CN(CCCOc1ccc2c(=O)c3cccnc3oc2c1)Cc1cccc(OC(=O)NCCCCCCCN2CCOCC2)c1,39000

# Molecular target: T3, Cholinesterase (Homo sapiens, UniProt P06276)
# Experiment: Reversible inhibition of human serum BuChE using butyrylthiocholine iodide as substrate assessed as recovery of enzyme activity after 48 hrs by Ellman's method
# Parameters: scale not given: the % may be the effect or the level left
# Settings: not given
# T3 sequence (P06276 whole entry): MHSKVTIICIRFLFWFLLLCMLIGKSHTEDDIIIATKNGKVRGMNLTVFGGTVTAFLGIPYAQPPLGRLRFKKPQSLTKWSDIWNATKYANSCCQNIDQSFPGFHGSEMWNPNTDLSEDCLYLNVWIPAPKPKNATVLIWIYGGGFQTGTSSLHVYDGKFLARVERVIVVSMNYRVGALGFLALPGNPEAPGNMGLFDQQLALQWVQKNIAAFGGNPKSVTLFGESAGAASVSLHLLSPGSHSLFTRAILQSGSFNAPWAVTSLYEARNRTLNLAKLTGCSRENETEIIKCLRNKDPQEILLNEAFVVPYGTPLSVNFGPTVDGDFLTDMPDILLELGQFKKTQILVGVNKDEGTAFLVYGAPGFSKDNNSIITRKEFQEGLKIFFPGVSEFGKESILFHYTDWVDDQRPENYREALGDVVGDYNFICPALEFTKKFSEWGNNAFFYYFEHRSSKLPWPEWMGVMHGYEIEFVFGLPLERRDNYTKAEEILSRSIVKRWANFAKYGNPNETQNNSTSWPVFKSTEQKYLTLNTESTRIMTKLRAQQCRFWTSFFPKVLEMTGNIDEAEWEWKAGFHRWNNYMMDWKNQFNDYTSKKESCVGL
row,SMILES,Activity [%]
1,CN(CCCOc1ccc2ccc(=O)oc2c1)Cc1cccc(OC(=O)NCCCCCc2ccccc2)c1,83

# Molecular target: T4, Fatty-acid amide hydrolase 1 (Rattus norvegicus, UniProt P97612)
# T4 sequence (P97612 whole entry): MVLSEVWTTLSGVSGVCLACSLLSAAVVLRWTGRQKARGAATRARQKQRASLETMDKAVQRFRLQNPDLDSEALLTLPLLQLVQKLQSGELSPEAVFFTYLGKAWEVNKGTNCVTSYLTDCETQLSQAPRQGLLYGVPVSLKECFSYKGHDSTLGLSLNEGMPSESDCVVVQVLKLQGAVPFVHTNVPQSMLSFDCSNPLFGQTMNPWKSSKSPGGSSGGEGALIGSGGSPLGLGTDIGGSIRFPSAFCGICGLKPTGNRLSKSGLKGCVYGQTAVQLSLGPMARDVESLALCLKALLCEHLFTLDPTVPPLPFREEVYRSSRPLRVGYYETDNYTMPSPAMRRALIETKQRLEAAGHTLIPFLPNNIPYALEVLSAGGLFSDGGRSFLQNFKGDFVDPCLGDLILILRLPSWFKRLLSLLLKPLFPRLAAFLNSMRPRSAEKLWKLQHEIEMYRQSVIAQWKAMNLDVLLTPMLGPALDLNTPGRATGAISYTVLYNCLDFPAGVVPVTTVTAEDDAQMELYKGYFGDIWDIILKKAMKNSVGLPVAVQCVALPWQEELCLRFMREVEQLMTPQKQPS
# Experiment: Inhibition of FAAH in rat brain membranes assessed as hydrolysis of [14C]-anandamide after 30 mins
# Assay type: cell membranes
# Settings: not given
# Summary of the method: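 Rat brain membrane FAAH; activity read as hydrolysis of anandamide, with the inhibitor added without preincubation (pit = 0). Values are reported as IC50.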
row,SMILES,IC50 [nM]
1,CCCCCCCNC(=O)Oc1cccc(CN(C)CCCOc2ccc3ccc(=O)oc3c2)c1,620
2,CCCNC(=O)Oc1cccc(CN(C)CCCOc2ccc3c(=O)c4ccccc4oc3c2)c1,9280
3,CCCCCCCNC(=O)Oc1cccc(CN(C)CCCOc2ccc3c(=O)c4ccccc4oc3c2)c1,3620
4,CN(CCCOc1ccc2c(=O)c3cccnc3oc2c1)Cc1cccc(OC(=O)NCCCCCc2ccccc2)c1,370
5,CN(CCCOc1ccc2ccc(=O)oc2c1)Cc1cccc(OC(=O)NCCCCCc2ccccc2)c1,280
6,CCCCCCCNC(=O)Oc1cccc(CN(C)CCCOc2ccc3c(=O)cc(-c4ccccc4)oc3c2)c1,6810
7,CCCCCCCNC(=O)Oc1cccc(CN(C)CCCOc2ccc3c(=O)c4cccnc4oc3c2)c1,2210
8,CCCCNC(=O)Oc1cccc(CN(C)CCCOc2ccc3ccc(=O)oc3c2)c1,8680
9,CN(CCCOc1ccc2ccc(=O)oc2c1)Cc1cccc(OC(=O)NCCCCCCCN2CCOCC2)c1,5590
10,CCCCNC(=O)Oc1cccc(CN(C)CCCOc2ccc3c(=O)cc(-c4ccccc4)oc3c2)c1,5540
11,CN(CCCOc1ccc2c(=O)c3cccnc3oc2c1)Cc1cccc(OC(=O)NCCCCCCCN2CCOCC2)c1,4310
12,CCCCCCNC(=O)Oc1cccc(CN(C)CCCOc2ccc3c(=O)c4ccccc4oc3c2)c1,4290
13,CCCCNC(=O)Oc1cccc(CN(C)CCCOc2ccc3c(=O)c4cccnc4oc3c2)c1,4230
14,CNC(=O)Oc1cccc(CN(C)CCCCCCCOc2ccc(-c3cc4ccccc4oc3=O)cc2)c1,9200

# Molecular target: T4, Fatty-acid amide hydrolase 1
# Experiment: Inhibition of FAAH in rat brain membranes assessed as hydrolysis of [14C]-anandamide preincubated for 20 mins before [14C]-anandamide addition measured after 30 mins
# Assay type: cell membranes
# Settings: not given
# Summary of the method: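 Rat brain membrane FAAH; the inhibitor was preincubated with the enzyme for 20 min before anandamide hydrolysis was measured. Values are reported as IC50.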
row,SMILES,IC50 [nM]
1,CCCCCCCNC(=O)Oc1cccc(CN(C)CCCOc2ccc3ccc(=O)oc3c2)c1,170
2,CCCNC(=O)Oc1cccc(CN(C)CCCOc2ccc3c(=O)c4ccccc4oc3c2)c1,100
3,CCCCCCCNC(=O)Oc1cccc(CN(C)CCCOc2ccc3c(=O)c4ccccc4oc3c2)c1,110
4,CN(CCCOc1ccc2c(=O)c3cccnc3oc2c1)Cc1cccc(OC(=O)NCCCCCc2ccccc2)c1,40
5,CN(CCCOc1ccc2ccc(=O)oc2c1)Cc1cccc(OC(=O)NCCCCCc2ccccc2)c1,50
6,CCCCCCCNC(=O)Oc1cccc(CN(C)CCCOc2ccc3c(=O)c4cccnc4oc3c2)c1,400
7,CN(CCCOc1ccc2ccc(=O)oc2c1)Cc1cccc(OC(=O)NCCCCCCCN2CCOCC2)c1,1820
8,CCCCNC(=O)Oc1cccc(CN(C)CCCOc2ccc3c(=O)cc(-c4ccccc4)oc3c2)c1,800
9,CN(CCCOc1ccc2c(=O)c3cccnc3oc2c1)Cc1cccc(OC(=O)NCCCCCCCN2CCOCC2)c1,2710
10,CCCCCCNC(=O)Oc1cccc(CN(C)CCCOc2ccc3c(=O)c4ccccc4oc3c2)c1,290
11,CCCCNC(=O)Oc1cccc(CN(C)CCCOc2ccc3c(=O)c4cccnc4oc3c2)c1,1400

# Molecular target: T3, Cholinesterase
# Experiment: Inhibition of human serum BuChE using butyrylthiocholine iodide as substrate by Ellman's method
# Settings: TDE = time-dependent effect
row,SMILES,inhibition
1,CN(CCCOc1ccc2c(=O)c3cccnc3oc2c1)Cc1cccc(OC(=O)NCCCCCc2ccccc2)c1,tde
2,CN(CCCOc1ccc2ccc(=O)oc2c1)Cc1cccc(OC(=O)NCCCCCc2ccccc2)c1,tde
3,CN(CCCOc1ccc2ccc(=O)oc2c1)Cc1cccc(OC(=O)NCCCCCCCN2CCOCC2)c1,tde
4,CN(CCCOc1ccc2c(=O)c3cccnc3oc2c1)Cc1cccc(OC(=O)NCCCCCCCN2CCOCC2)c1,tde

# Molecular target: T3, Cholinesterase
# Experiment: Inhibition of human serum BuChE using butyrylthiocholine iodide as substrate preincubated for 15 mins before substrate addition by Ellman's method
# Settings: not given
row,SMILES,IC50 [nM]
1,CN(CCCOc1ccc2c(=O)c3cccnc3oc2c1)Cc1cccc(OC(=O)NCCCCCc2ccccc2)c1,1.71
2,CN(CCCOc1ccc2ccc(=O)oc2c1)Cc1cccc(OC(=O)NCCCCCc2ccccc2)c1,1.57
3,CN(CCCOc1ccc2ccc(=O)oc2c1)Cc1cccc(OC(=O)NCCCCCCCN2CCOCC2)c1,11.2
4,CN(CCCOc1ccc2c(=O)c3cccnc3oc2c1)Cc1cccc(OC(=O)NCCCCCCCN2CCOCC2)c1,27.6

# Molecular target: T1, Acetylcholinesterase
# Experiment: Inhibition of human recombinant AChE using acetylthiocholine iodide as substrate preincubated for 120 mins before substrate addition by Ellman's method
# Settings: not given
row,SMILES,IC50 [nM]
1,CN(CCCOc1ccc2c(=O)c3cccnc3oc2c1)Cc1cccc(OC(=O)NCCCCCc2ccccc2)c1,89.5
2,CN(CCCOc1ccc2ccc(=O)oc2c1)Cc1cccc(OC(=O)NCCCCCc2ccccc2)c1,74.9
3,CN(CCCOc1ccc2ccc(=O)oc2c1)Cc1cccc(OC(=O)NCCCCCCCN2CCOCC2)c1,119
4,CN(CCCOc1ccc2c(=O)c3cccnc3oc2c1)Cc1cccc(OC(=O)NCCCCCCCN2CCOCC2)c1,139

# Molecular target: T1, Acetylcholinesterase
# Experiment: Reversible inhibition of human recombinant AChE using acetylthiocholine iodide as substrate assessed as recovery of enzyme activity after 48 hrs by Ellman's method
# Parameters: scale not given: the % may be the effect or the level left
# Settings: not given
row,SMILES,Activity [%]
1,CN(CCCOc1ccc2ccc(=O)oc2c1)Cc1cccc(OC(=O)NCCCCCc2ccccc2)c1,30
